Experimental data from different studies.
Compare with care: the assays were run in different laboratories.
Target: Dual specificity protein kinase CLK2 (CLK2, Homo sapiens, UniProt P49760)
Technique: competition with immobilised ligand

CC(=O)C1=C(C)N(c2cccc(C(F)(F)F)c2)C(=O)N[C@@H]1c1ccc(C#N)nc1
remaining binding (cell-free assay; 1 µM): 100%

O=C(c1ccc(Nc2nccc(-c3cc4ccccc4s3)n2)cc1)N1CCC(N2CCCC2)CC1
remaining binding (binding; 1 µM): 39%

FC(F)(F)Oc1cccc(-c2cnc3ccc(-c4ccncc4)nn23)c1
remaining binding (cell-free assay; 5 µM): 6.2%

CNC(=O)[C@@H]1CC[C@@H](n2c(-c3ccc4cnccc4c3)nc3ccc(C(=O)NCc4cccc(C(N)=O)c4)cc32)C1
remaining binding (binding; 1 µM): 100%

CCN1CCN(Cc2ccc(C(=O)Nc3ccc(C)c(Oc4ccc5c(c4)CC(=O)N5)c3)cc2C(F)(F)F)CC1
remaining binding (binding; 1 µM): 100%

Cc1nc(Cc2cccc(C(F)(F)F)c2)sc1-c1ccc(C(N)=O)nc1
remaining binding (cell-free assay; 1 µM): 100%

O=C(NCC1CCOCC1)c1n[nH]cc1NC(=O)c1c(F)cccc1F
remaining binding (binding; 1 µM): 34%

O=C(c1ccc(Nc2ncc(Cl)c(-c3ccc(Cl)s3)n2)cc1)N1CCC(N2CCCC2)CC1
remaining binding (binding; 1 µM): 5.2%

COc1cnc(Nc2cccc(S(N)(=O)=O)c2)nc1N1CCN(c2ccccc2)C(=O)C1
remaining binding (binding; 1 µM): 76%

Cc1cc(C)c(-n2ccn3nc(-c4cccnc4)cc23)cc1NC(=O)c1cc(C#N)cc(S(F)(F)(F)(F)F)c1
remaining binding (cell-free assay; 0.1 µM): 91%

COc1ncc2cc3ccccc3nc2c1C#N
remaining binding (cell-free assay; 5 µM): 76%

O=C(c1ccc(Nc2ncc(Cl)c(-c3cc4ccccc4s3)n2)cc1)N1CCC(N2CCCC2)CC1
remaining binding (binding; 1 µM): 6.7%

COc1ccc2c(c1)O[C@H](c1ccc(OC)c(OC)c1)C[C@@H]2NC(=O)C1(c2ccc3c(c2)OC(F)(F)O3)CC1
remaining binding (cell-free assay; 1 µM): 95%
